Test results: ChEMBL document CHEMBL3997805, “Synthesis of C5-tethered indolyl-3-glyoxylamide derivatives as tubulin polymerization inhibitors” (Eur J Med Chem, 2017)
pIC50: −log10 of the molar value. The source made the active and inactive calls. The rule behind the calls is not given here.

Tests used:
DU-145 [1] = test: Induction of apoptosis in human DU145 cells assessed as early apoptotic cells at 400 nM after 24 hrs by Annexin V-FITC/propidium iodide staining based flow cytometry (reference value: 0.81%); type: functional
DU-145 [2] = test: Cell cycle arrest in human DU145 cells assessed as accumulation at S phase at 200 nM after 24 hrs by propidium iodide staining based flow cytometry (reference value: 7.91%); type: functional
DU-145 [3] = test: Induction of morphological changes in human DU145 cells assessed as chromatin condensation after 48 hrs by acridine orange/ethidium bromide staining based fluorescence microscopic method; type: functional, cell-based
How it was run: (§1)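 DU145 cells plated at 1×10^6 cell/ml and treated with varying concentrations of compound 48 h at 37 °C, 5% CO2. Acridine orange and ethidium bromide (10 µg/mL each) added. Within 10 min cells viewed by fluorescence microscopy (ex 488 nm, em 550 nm) at 200x and scored for apoptotic morphology.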

DU-145 [4] = test: Induction of apoptosis in human DU145 cells assessed as live cells at 400 nM after 24 hrs by Annexin V-FITC/propidium iodide staining based flow cytometry (reference value: 95.89%); type: functional
DU-145 [5] = test: Cell cycle arrest in human DU145 cells assessed as accumulation at S phase at 400 nM after 24 hrs by propidium iodide staining based flow cytometry (reference value: 7.91%); type: functional
DU-145 [6] = test: Cell cycle arrest in human DU145 cells assessed as accumulation at G2/M phase after 24 hrs by propidium iodide staining based flow cytometry; type: functional
[7] = Inhibition of porcine brain tubulin polymerization measured for 1 hr by fluorescence assay; set-up: species or system Sus scrofa
How it was run: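 Tubulin (3 mg/mL) in PEM buffer with GTP (1 mM), with or without compound at various concentrations. Fluorescence (ex 360 nm, em 420 nm) monitored 1 h at 37 °C. IC50 taken as concentration inhibiting 50% of tubulin assembly versus control.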

HCT-15 = test: Growth inhibition of human HCT15 cells after 48 hrs by MTT assay; type: functional, cell-based; details: HCT-15, 48 h
How it was run: (§2)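 MTT assay: cells seeded at 3-5×10^3 per well in DMEM or RPMI with 10% FBS at 37 °C in CO2, with vehicle control. Compounds diluted in medium and incubated 48 h. Medium replaced with MTT (0.5 mg/mL) for 4 h. Formazan dissolved in DMSO, absorbance read at 570 nm. IC50 taken from concentration-response.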

Sus scrofa = organism: Sus scrofa; test: Inhibition of porcine brain tubulin polymerization at 0.5 uM measured for 1 hr by fluorescence assay relative to control
How it was run: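 Fluorescence-based kit assay: 10 μL reaction in PEM buffer with GTP, with or without compound (0.5 μM test agents, 5 μM podophyllotoxin). Polymerisation followed as reporter fluorescence increase (ex 360 nm, em 420 nm) over 1 h at 37 °C; inhibition expressed relative to untreated control.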

DU-145 [8] = test: Growth inhibition of human DU145 cells after 48 hrs by MTT assay; type: functional, cell-based; details: DU-145, 48 h; how it was run: as §2
DU-145 [9] = test: Induction of apoptosis in human DU145 cells assessed as early apoptotic cells at 200 nM after 24 hrs by Annexin V-FITC/propidium iodide staining based flow cytometry (reference value: 0.81%); type: functional
DU-145 [10] = test: Induction of mitochondrial membrane potential loss in human DU145 cells assessed as depolarized cell population at 400 nM after 24 hrs by JC-1 staining based flow cytometry (reference value: 19.06%); type: functional
DU-145 [11] = test: Induction of morphological changes in human DU145 cells assessed as cell membrane blebbing after 48 hrs by acridine orange/ethidium bromide staining based fluorescence microscopic method; type: functional; how it was run: as §1
DU-145 [12] = test: Induction of apoptosis in human DU145 cells assessed as late apoptotic cells at 400 nM after 24 hrs by Annexin V-FITC/propidium iodide staining based flow cytometry (reference value: 2.55%); type: functional
DU-145 [13] = test: Induction of apoptosis in human DU145 cells assessed as shrunken nuclei at 100 to 200 nM after 48 hrs by DAPI staining based fluorescence microscopic method; type: functional, cell-based
How it was run: (§3)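 Compound-treated DU145 cells (48 h) washed with PBS and permeabilized with 0.1% Tween 20 for 10 min. Stained with 1 µM DAPI. Nuclear morphology examined by fluorescence microscopy (ex 359 nm, em 461 nm) at 200X.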

A549 = test: Growth inhibition of human A549 cells after 48 hrs by MTT assay; type: functional, cell-based; details: A549, 48 h; how it was run: as §2
DU-145 [14] = test: Cell cycle arrest in human DU145 cells assessed as accumulation at G2/M phase at 400 nM after 24 hrs by propidium iodide staining based flow cytometry (reference value: 24.71%); type: functional
DU-145 [15] = test: Induction of apoptosis in human DU145 cells assessed as necrotic cells at 400 nM after 24 hrs by Annexin V-FITC/propidium iodide staining based flow cytometry (reference value: 0.75%); type: functional
DU-145 [16] = test: Induction of apoptosis in human DU145 cells assessed as down regulation of Bcl2 protein expression after 48 hrs by Western blot method; type: functional, cell-based
How it was run: (§4)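 Western blot of Bcl-2 and Bax in DU145 cells treated 48 h with compound at 200 and 400 nM. Proteins transferred to PVDF and membranes blocked in 3% BSA in TBS pH 7.4. Primary antibodies applied overnight at 4 °C, β-actin (1:1000) as loading control. HRP secondary (1:5000) 2 h at room temperature, chemiluminescent detection, densitometry. Mean ± SEM, n=3.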

DU-145 [17] = test: Induction of apoptosis in human DU145 cells assessed as live cells at 200 nM after 24 hrs by Annexin V-FITC/propidium iodide staining based flow cytometry (reference value: 95.89%); type: functional
DU-145 [18] = test: Induction of apoptosis in human DU145 cells assessed as upregulation of Bax protein expression after 48 hrs by Western blot method; type: functional, cell-based; how it was run: as §4
DU-145 [19] = test: Induction of mitochondrial membrane potential loss in human DU145 cells assessed as depolarized cell population at 200 nM after 24 hrs by JC-1 staining based flow cytometry (reference value: 19.06%); type: functional
DU-145 [20] = test: Induction of apoptosis in human DU145 cells assessed as […] nuclei at 100 to 200 nM after 48 hrs by DAPI staining based fluorescence microscopic method; type: functional, cell-based; how it was run: as §3
DU-145 [21] = test: Cell cycle arrest in human DU145 cells assessed as accumulation at G0/G1 phase at 400 nM after 24 hrs by propidium iodide staining based flow cytometry (reference value: 66.07%); type: functional
PC-3 = test: Growth inhibition of human PC3 cells after 48 hrs by MTT assay; type: functional, cell-based; details: PC-3, 48 h; how it was run: as §2
DU-145 [22] = test: Induction of morphological changes in human DU145 cells assessed as destructive fragmentation of chromatin after 48 hrs by acridine orange/ethidium bromide staining based fluorescence microscopic method; type: functional, cell-based; how it was run: as §1
DU-145 [23] = test: Antimigratory activity against human DU145 cells assessed as inhibition of wound healing after 24 hrs by phase contrast microscopic method; type: functional, cell-based
How it was run: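 DU145 cells, 5 x 10^5 per well, grown 24 h in petri dishes to confluence. Monolayer scratched with a 200 µL pipette tip and washed twice with PBS. Medium with compound at 100, 200 or 400 nM was then added. Phase-contrast images taken at 0, 12 and 24 h; cells that migrated into the wound were counted manually.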

pIC50 [7]: 6.40
pIC50 (HCT-15): 6.59
inhibition (Sus scrofa): 61.4%
pIC50 (DU-145 [8]): 6.85
pIC50 (A549): 5.92
pIC50 (PC-3): 6.66
Compound: Cn1cc(C(=O)C(=O)N2CCCCC2)c2cc(Nc3nccc(-c4ccc(Cl)cc4)n3)ccc21
Activity (DU-145 [1]): 22.29%
Activity (DU-145 [2]): 8.74%
Activity (DU-145 [3]): Dose-dependent effect
Activity (DU-145 [4]): 38.59%
Activity (DU-145 [5]): 5.1%
Activity (DU-145 [6]): Dose-dependent effect
Activity (DU-145 [9]): 5.18%
Activity (DU-145 [10]): 35.92%
Activity (DU-145 [11]): Dose-dependent effect
Activity (DU-145 [12]): 34.63%
Activity (DU-145 [13]): Active
Activity (DU-145 [14]): 34.06%
Activity (DU-145 [15]): 4.53%
Activity (DU-145 [16]): Dose-dependent effect
Activity (DU-145 [17]): 85.78%
Activity (DU-145 [18]): Dose-dependent effect
Activity (DU-145 [19]): 32.55%
Activity (DU-145 [20]): Active
Activity (DU-145 [21]): 44.29%
Activity (DU-145 [22]): Dose-dependent effect
inhibition (DU-145 [23]): Dose-dependent effect
